Data as given in ChEMBL document CHEMBL5058577, “EUbOPEN Chemogenomics Library 2 (Multiplex)” (2022).

Test system: Fibroblast
Experiment: Multiplex assay against human fibroblast
Assay type: toxicity, cell-based
Method in brief: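 Imaging took place on a CQ1 microscope at 37°C and 5% CO2 once compound had been added to live cells stained at seeding with Hoechst33342, BioTracker Green Microtubule Cytoskeleton Dye, MitoTracker Red and Annexin V Alexa Fluor 680. CellPathfinder machine-learning gating classed cells as Hoechst high-intensity objects or normal cells, classed normal cells as having healthy, pyknosed or fragmented nuclei, and classed pyknosed cells as mitotic or apoptotic. Tubulin, mitochondrial-mass and membrane-permeability phenotypes are per cents of the healthy-nucleus cells.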

[1] = 12 h, 1 µM, compound concentration 1 uM, replicate 1
[2] = 12 h, 1 µM, compound concentration 1 uM, replicate 2
[3] = 12 h, 10 µM, compound concentration 10 uM, replicate 1
[4] = 12 h, 10 µM, compound concentration 10 uM, replicate 2
[5] = 24 h, 1 µM, compound concentration 1 uM, replicate 1
[6] = 24 h, 1 µM, compound concentration 1 uM, replicate 2
[7] = 24 h, 10 µM, compound concentration 10 uM, replicate 1
[8] = 24 h, 10 µM, compound concentration 10 uM, replicate 2
[9] = 48 h, 1 µM, compound concentration 1 uM, replicate 1
[10] = 48 h, 1 µM, compound concentration 1 uM, replicate 2
[11] = 48 h, 10 µM, compound concentration 10 uM, replicate 1
[12] = 48 h, 10 µM, compound concentration 10 uM, replicate 2

## CSCC[C@H](NC=O)C(=O)N[C@@H](CC(C)C)C(=O)N[C@@H](Cc1ccccc1)C(=O)O
[1]
  Population Fragmented Nuclei (%): 18%
  Population Healthy Nuclei (%): 69%
  Population Mitochondria Different-Phenotype (%): 3%
  Population Tubulin-Different-Phenotype (%): 26%
  Total Cell Count: 182
[2]
  Population Fragmented Nuclei (%): 29%
  Population Healthy Nuclei (%): 51%
  Population Mitochondria Different-Phenotype (%): 4%
  Population Tubulin-Different-Phenotype (%): 39%
  Total Cell Count: 175
[3]
  Population Mitochondria Different-Phenotype (%): 5%
  Population Tubulin-Different-Phenotype (%): 24%
  Total Cell Count: 112
[4]
  Population Fragmented Nuclei (%): 27%
  Population Healthy Nuclei (%): 39%
  Population Hoechst High Intensity Objects (%): 38%
  Population Membrane Permeable-Phenotype (%): 9%
  Population Mitochondria Different-Phenotype (%): 3%
  Population Normal (%): 61%
  Population Tubulin-Different-Phenotype (%): 35%
  Total Cell Count: 315
[5]
  Population Healthy Nuclei (%): 73%
  Population Mitochondria Different-Phenotype (%): 4%
  Population Tubulin-Different-Phenotype (%): 18%
  Total Cell Count: 173
[6]
  Population Fragmented Nuclei (%): 35%
  Population Healthy Nuclei (%): 46%
  Population Hoechst High Intensity Objects (%): 7%
  Population Mitochondria Different-Phenotype (%): 9%
  Population Normal (%): 92%
  Population Tubulin-Different-Phenotype (%): 43%
  Total Cell Count: 179
[7]
  Population Fragmented Nuclei (%): 19%
  Population Membrane Permeable-Phenotype (%): 3%
  Population Mitochondria Different-Phenotype (%): 7%
  Population Tubulin-Different-Phenotype (%): 25%
  Total Cell Count: 107
[8]
  Population Healthy Nuclei (%): 38%
  Population Hoechst High Intensity Objects (%): 32%
  Population Mitochondria Different-Phenotype (%): 10%
  Population Normal (%): 67%
  Population Tubulin-Different-Phenotype (%): 47%
  Total Cell Count: 230
[9]
  Population Fragmented Nuclei (%): 16%
  Population Healthy Nuclei (%): 69%
  Population Mitochondria Different-Phenotype (%): 1%
  Population Tubulin-Different-Phenotype (%): 21%
  Total Cell Count: 184
[10]
  Population Fragmented Nuclei (%): 36%
  Population Healthy Nuclei (%): 47%
  Population Mitochondria Different-Phenotype (%): 8%
  Population Tubulin-Different-Phenotype (%): 54%
  Total Cell Count: 174
[11]
  Population Fragmented Nuclei (%): 18%
  Population Mitochondria Different-Phenotype (%): 4%
  Population Tubulin-Different-Phenotype (%): 24%
  Total Cell Count: 110
[12]
  Population Healthy Nuclei (%): 44%
  Population Hoechst High Intensity Objects (%): 29%
  Population Membrane Permeable-Phenotype (%): 4%
  Population Mitochondria Different-Phenotype (%): 1%
  Population Normal (%): 70%
  Population Tubulin-Different-Phenotype (%): 47%
  Total Cell Count: 231
